Measurements published in ChEMBL document CHEMBL2331435, “Structure-activity relationship study of vitamin k derivatives yields highly potent neuroprotective agents” (J Med Chem, 2013).

Test system: not listed separately
Assay: Therapeutic index, ratio of cytotoxic TC50 for mouse HT22 cells to neuroprotective PD50 for mouse HT22 cells
Assay type: cell-based, HT-22
Conditions: read-out: TI

In order of rising selectivity ratio:
1. CC1=C(N)C(=O)c2ccccc2C1=O  31
2. O=C1C=C(NCc2ccccn2)C(=O)c2ccccc21  54
3. O=C1C=C(O)C(=O)c2ccccc21 [LAWSONE]  100
4. O=C1C=C(NCCc2ccccc2)C(=O)c2ccccc21  171
5. O=C1C=C(NCc2cccnc2)C(=O)c2ccccc21  172
6. COC(=O)c1ccc(CNC2=CC(=O)c3ccccc3C2=O)cc1  431
7. CN(Cc1ccccc1)C1=CC(=O)c2ccccc2C1=O  781
8. COc1ccc(CNC2=CC(=O)c3ccccc3C2=O)cc1  877
9. O=C1C=C(NCc2ccncc2)C(=O)c2ccccc21  1110

Test system: not listed separately
Assay: Neurotoxicity in mouse HT22 cells assessed as cell viability after 24 hrs by MTS assay
Assay type: toxicity, cell-based, HT-22
Conditions: read-out: TC50
In short: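 HT22 cells were seeded at 5.0 × 10^3 per well, cultured overnight, and treated with a range of compound concentrations without glutamate for 24 h. MTS was added for 2 h and absorbance read at 490 nm. Viability was expressed as percent of untreated cells, and TC50 was fit from titration curves (7- or 12-point, n = 3–4).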

O=C1C=C(NCc2ccccn2)C(=O)c2ccccc21 and O=C1C=C(NCc2cccnc2)C(=O)c2ccccc21 are within 1.5-fold of each other in CC50 at 24 h: 50 µM for the first, 37 µM for the second.

Going from O=C1C=C(NCc2ccncc2)C(=O)c2ccccc21 to COc1ccc(CNC2=CC(=O)c3ccccc3C2=O)cc1, the CC50 at 24 h rises from 80 µM to > 100 µM.

O=C1C=C(NCCc2ccccc2)C(=O)c2ccccc21 and CN(Cc1ccccc1)C1=CC(=O)c2ccccc2C1=O cannot be ordered by CC50 at 24 h: > 100 µM for the first, > 100 µM for the second.

COC(=O)c1ccc(CNC2=CC(=O)c3ccccc3C2=O)cc1 and O=C1C=C(O)C(=O)c2ccccc21 [LAWSONE] cannot be ordered by CC50 at 24 h: > 100 µM for the first, > 100 µM for the second.

In the case of CC1=C(N)C(=O)c2ccccc2C1=O, the CC50 at 24 h is reported as 54 µM.

Test system: HT-22
Assay: Neuroprotective activity in mouse HT22 cells assessed as prevention from glutamate-induced oxidative cell death by MTS assay
Assay type: functional
Conditions: not given
In short: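 HT22 cells grown in high-glucose DMEM with 10% FBS and antibiotic-antimycotic at 37°C, 5% CO2. Seeded at 5.0 × 10^3 cells/well overnight, then given 10 mM glutamate (final) plus compound from DMSO stock. MTS added 24 h after treatment, 2 h at 37°C, A490 read. Viability taken as % of untreated cells. PC50 from 12-point titrations; experiments repeated at least four times.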

Molecule O=C1C=C(NCc2ccncc2)C(=O)c2ccccc21 has a PD50 of 72 nM.
